Laboratory results as given in ChEMBL document CHEMBL6083196, “Synthesis and cytotoxic activity of madecassic acid-silybin conjugate compounds in liver cancer cells” (2024).

What was measured:
Type in all cases: functional
[1] = system: HepG2; experiment: Cytotoxicity against human HepG2 cells incubated for 96 hrs by MTT assay
Method in brief: (§1)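 Cells grown in DMEM with 10% FBS and 1% antibiotic at 37 °C, 5% CO2. Trypsinised, seeded at 3 × 10^4 cells per mL, treated over an eight-point titration for 96 h. MTT (0.5 mg mL−1) added for 4 h at 37 °C, formazan dissolved in DMSO, absorbance read at 570 nm. GI50 is the concentration halving the MTT signal versus untreated control. Ellipticine served as reference; n ≥ 3 repeats.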

[2] = system: Hep 3B2; experiment: Cytotoxicity against human Hep3B cells incubated for 96 hrs by MTT assay; method in brief: as §1
[3] = system: Huh-7; experiment: Cytotoxicity against human Huh-7 cells incubated for 96 hrs by MTT assay; method in brief: as §1
[4] = Cytotoxicity against human Huh-7R cells incubated for 96 hrs by MTT assay; method in brief: as §1
[5] = system: HepG2; experiment: Induction of apoptosis in human HepG2 cells assessed as viable cells at GI50 incubated for 24 hrs by Annexin V-FITC/PI staining based flow cytometry (reference value: 88.62 %)
[6] = system: HepG2; experiment: Induction of apoptosis in human HepG2 cells assessed as early apoptotic cells at GI50 incubated for 24 hrs by Annexin V-FITC/PI staining based flow cytometry (reference value: 2.98 %)
[7] = system: HepG2; experiment: Induction of apoptosis in human HepG2 cells assessed as late apoptotic cells at GI50 incubated for 24 hrs by Annexin V-FITC/PI staining based flow cytometry (reference value: 3.06 %)
[8] = system: HepG2; experiment: Induction of apoptosis in human HepG2 cells assessed as necrotic cells at GI50 incubated for 24 hrs by Annexin V-FITC/PI staining based flow cytometry (reference value: 5.34 %)
[9] = system: HepG2; experiment: Induction of apoptosis in human HepG2 cells assessed as viable cells at 3 times GI50 incubated for 24 hrs by Annexin V-FITC/PI staining based flow cytometry (reference value: 88.62 %)
[10] = system: HepG2; experiment: Induction of apoptosis in human HepG2 cells assessed as early apoptotic cells at 3 times GI50 incubated for 24 hrs by Annexin V-FITC/PI staining based flow cytometry (reference value: 2.98 %)
[11] = system: HepG2; experiment: Induction of apoptosis in human HepG2 cells assessed as late apoptotic cells at 3 times GI50 incubated for 24 hrs by Annexin V-FITC/PI staining based flow cytometry (reference value: 3.06 %)
[12] = system: HepG2; experiment: Induction of apoptosis in human HepG2 cells assessed as necrotic cells at 3 times GI50 incubated for 24 hrs by Annexin V-FITC/PI staining based flow cytometry (reference value: 5.34 %)
[13] = system: HepG2; experiment: Induction of apoptosis in human HepG2 cells assessed as fold change in caspase-3 level at 0.3 times GI50 incubated for 1 hr by colorimetric assay relative to control
Method in brief: (§2)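 Lysates taken from HepG2 cells 1, 6 or 24 h after treatment at 0.3×, 1× or 3× GI50. Lysis on ice for 10 min, then 10 000 × g spin; protein measured by Bradford. 80 μg protein incubated with DTT and DEVD-pNA substrate for 1 h at 37 °C, in triplicate; absorbance read at 405 nm. Result expressed as fold change versus untreated cells. Camptothecin 0.5 μM as control; mean and SE reported.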

[14] = system: HepG2; experiment: Induction of apoptosis in human HepG2 cells assessed as fold change in caspase-3 level at 0.3 times GI50 incubated for 6 hrs by colorimetric assay relative to control; method in brief: as §2
[15] = system: HepG2; experiment: Induction of apoptosis in human HepG2 cells assessed as fold change in caspase-3 level at 0.3 times GI50 incubated for 24 hrs by colorimetric assay relative to control; method in brief: as §2
[16] = system: HepG2; experiment: Induction of apoptosis in human HepG2 cells assessed as fold change in caspase-3 level at GI50 incubated for 1 hr by colorimetric assay relative to control; method in brief: as §2
[17] = system: HepG2; experiment: Induction of apoptosis in human HepG2 cells assessed as fold change in caspase-3 level at GI50 incubated for 6 hrs by colorimetric assay relative to control; method in brief: as §2
[18] = system: HepG2; experiment: Induction of apoptosis in human HepG2 cells assessed as fold change in caspase-3 level at GI50 incubated for 24 hrs by colorimetric assay relative to control; method in brief: as §2
[19] = system: HepG2; experiment: Induction of apoptosis in human HepG2 cells assessed as fold change in caspase-3 level at 3 times GI50 incubated for 1 hr by colorimetric assay relative to control; method in brief: as §2
[20] = system: HepG2; experiment: Induction of apoptosis in human HepG2 cells assessed as fold change in caspase-3 level at 3 times GI50 incubated for 6 hrs by colorimetric assay relative to control; method in brief: as §2
[21] = system: HepG2; experiment: Induction of apoptosis in human HepG2 cells assessed as fold change in caspase-3 level at 3 times GI50 incubated for 24 hrs by colorimetric assay relative to control; method in brief: as §2
[22] = system: HepG2; experiment: Induction of cell cycle arrest in human HepG2 cells assessed as accumulation at G0/G1 phase at IC50 incubated for 24 hrs by PI staining based flow cytometry (reference value: 24.63 %)
[23] = system: HepG2; experiment: Induction of cell cycle arrest in human HepG2 cells assessed as accumulation at S phase at IC50 incubated for 24 hrs by PI staining based flow cytometry (reference value: 46.83 %)
[24] = system: HepG2; experiment: Induction of cell cycle arrest in human HepG2 cells assessed as accumulation at G2/M phase at IC50 incubated for 24 hrs by PI staining based flow cytometry (reference value: 27.69 %)
[25] = system: HepG2; experiment: Induction of cell cycle arrest in human HepG2 cells assessed as accumulation at G0/G1 phase at 3 times IC50 incubated for 24 hrs by PI staining based flow cytometry (reference value: 24.63 %)
[26] = system: HepG2; experiment: Induction of cell cycle arrest in human HepG2 cells assessed as accumulation at S phase at 3 times IC50 incubated for 24 hrs by PI staining based flow cytometry (reference value: 46.83 %)
[27] = system: HepG2; experiment: Induction of cell cycle arrest in human HepG2 cells assessed as accumulation at G2/M phase at 3 times IC50 incubated for 24 hrs by PI staining based flow cytometry (reference value: 27.69 %)

Q: With `COc1cc([C@H]2Oc3cc([C@H]4Oc5cc(OC(C)=O)cc(OC(C)=O)c5C(=O)[C@@H]4OC(=O)CCNC(=O)[C@]45CC[C@@H](C)[C@H](C)[C@H]4C4=CC[C@@H]6[C@@]7(C)C[C@@H](OC(C)=O)[C@H](OC(C)=O)[C@@](C)(COC(C)=O)C7=CC[C@@]6(C)[C@]4(C)CC5)ccc3O[C@@H]2COC(C)=O)ccc1OC(C)=O` as the compound, how does the GI50 [1] read?
A: The GI50 was 352 µM.

Q: For `COc1cc([C@H]2Oc3cc([C@H]4Oc5cc(O)cc(O)c5C(=O)[C@@H]4OC(=O)CNC(=O)[C@]45CC[C@@H](C)[C@H](C)[C@H]4C4=CC[C@@H]6[C@@]7(C)C[C@@H](OC(C)=O)[C@H](OC(C)=O)[C@@](C)(COC(C)=O)C7=CC[C@@]6(C)[C@]4(C)CC5)ccc3O[C@@H]2CO)ccc1O`, which GI50 [1] is on record?
A: Its GI50 is 174 µM.

Q: Which GI50 [1] does the source give for `C[C@H]1[C@H](C)CC[C@]2(C(=O)O)CC[C@]3(C)C(=CC[C@@H]4[C@@]5(C)C[C@@H](O)[C@H](O)[C@@](C)(CO)[C@@H]5[C@H](O)C[C@]43C)[C@H]12` [MADECASSIC ACID] here?
A: Its GI50 is 161 µM.

Q: What about the GI50 [2] of the same compound?
A: Its GI50 is 178 µM.

Q: What about the GI50 [3] of the same compound?
A: The GI50 was 198 µM.

Q: And the GI50 [4]?
A: Its GI50 is 215 µM.

Q: What about the Activity [5] of the same compound?
A: The Activity was 80.48%.

Q: What about the Activity [6] of the same compound?
A: Its Activity is 9%.

Q: And the Activity [7]?
A: The Activity was 4.29%.

Q: And the Activity [8]?
A: Its Activity is 6.23%.

Q: What about the Activity [9] of the same compound?
A: Its Activity is 72.03%.

Q: What about the Activity [10] of the same compound?
A: Its Activity is 13.37%.

Q: And the Activity [11]?
A: The Activity was 6.16%.

Q: What about the Activity [12] of the same compound?
A: Its Activity is 8.44%.

Q: What about the “fold change (FC)” value [13] of the same compound?
A: Its value is 0.74.

Q: What about the “fold change (FC)” value [14] of the same compound?
A: The value was 0.81.

Q: And the “fold change (FC)” value [15]?
A: The value was 0.99.

Q: And the “fold change (FC)” value [16]?
A: The value was 0.94.

Q: What about the “fold change (FC)” value [17] of the same compound?
A: Its value is 1.16.

Q: What about the “fold change (FC)” value [18] of the same compound?
A: The value was 0.68.

Q: What about the “fold change (FC)” value [19] of the same compound?
A: Its value is 0.97.

Q: And the “fold change (FC)” value [20]?
A: Its value is 1.71.

Q: And the “fold change (FC)” value [21]?
A: The value was 0.54.

Q: What about the Activity [22] of the same compound?
A: The Activity was 19.29%.

Q: And the Activity [23]?
A: Its Activity is 58.52%.

Q: What about the Activity [24] of the same compound?
A: Its Activity is 21.51%.

Q: And the Activity [25]?
A: Its Activity is 54.22%.

Q: What about the Activity [26] of the same compound?
A: The Activity was 24.25%.

Q: What about the Activity [27] of the same compound?
A: Its Activity is 20.71%.

Q: With `COc1cc([C@H]2Oc3cc([C@H]4Oc5cc(O)cc(O)c5C(=O)[C@@H]4OC(=O)CCNC(=O)[C@]45CC[C@@H](C)[C@H](C)[C@H]4C4=CC[C@@H]6[C@@]7(C)C[C@@H](OC(C)=O)[C@H](OC(C)=O)[C@@](C)(COC(C)=O)[C@@H]7[C@H](O)C[C@@]6(C)[C@]4(C)CC5)ccc3O[C@@H]2CO)ccc1O` as the compound, how does the GI50 [1] read?
A: The GI50 was 141 µM.

Q: With `COc1cc([C@H]2Oc3cc([C@H]4Oc5cc(O)cc(O)c5C(=O)[C@@H]4OC(=O)CCNC(=O)[C@]45CC[C@@H](C)[C@H](C)[C@H]4C4=CC[C@@H]6[C@@]7(C)C[C@@H](OC(C)=O)[C@H](OC(C)=O)[C@@](C)(COC(C)=O)C7=CC[C@@]6(C)[C@]4(C)CC5)ccc3O[C@@H]2CO)ccc1O` as the compound, how does the GI50 [1] read?
A: Its GI50 is 344 µM.

Q: Which GI50 [1] does the source give for `CC(=O)OC[C@@]1(C)[C@@H]2[C@H](O)C[C@]3(C)[C@H](CC=C4[C@@H]5[C@@H](C)[C@H](C)CC[C@]5(C(=O)O)CC[C@]43C)[C@@]2(C)C[C@@H](OC(C)=O)[C@@H]1OC(C)=O` here?
A: Its GI50 is 44.1 µM.

Q: For `COc1cc([C@H]2Oc3cc([C@H]4Oc5cc(OC(C)=O)cc(OC(C)=O)c5C(=O)[C@@H]4OC(=O)CCNC(=O)[C@]45CC[C@@H](C)[C@H](C)[C@H]4C4=CC[C@@H]6[C@@]7(C)C[C@@H](OC(C)=O)[C@H](OC(C)=O)[C@@](C)(COC(C)=O)[C@@H]7[C@H](O)C[C@@]6(C)[C@]4(C)CC5)ccc3O[C@@H]2COC(C)=O)ccc1OC(C)=O`, which GI50 [1] is on record?
A: The GI50 was 360 µM.

Q: For `COc1cc([C@H]2Oc3cc([C@H]4Oc5cc(OC(=O)[C@]67CC[C@@H](C)[C@H](C)[C@H]6C6=CC[C@@H]8[C@@]9(C)C[C@@H](OC(C)=O)[C@H](OC(C)=O)[C@@](C)(COC(C)=O)[C@@H]9[C@H](O)C[C@@]8(C)[C@]6(C)CC7)cc(O)c5C(=O)[C@@H]4O)ccc3O[C@@H]2CO)ccc1O`, which GI50 [1] is on record?
A: The GI50 was greater than 500 µM.

Q: For `COc1cc([C@H]2Oc3cc(-c4oc5cc(O)cc(O)c5c(=O)c4OC(=O)[C@]45CC[C@@H](C)[C@H](C)[C@H]4C4=CC[C@@H]6[C@@]7(C)C[C@@H](OC(C)=O)[C@H](OC(C)=O)[C@@](C)(COC(C)=O)[C@@H]7[C@H](O)C[C@@]6(C)[C@]4(C)CC5)ccc3O[C@@H]2CO)ccc1O`, which GI50 [1] is on record?
A: Its GI50 is 217 µM.
